This is a sample that favours compounds with a hit; in the whole collection about 4.9% have one here.
STAT1 act: STAT1 signaling activators, primary screen, cell-based, HTS, luciferase reporter; activation (% of control), % at 5.5 µM; NIH 3T3 STAT1-luciferase reporter, IFN-gamma, luminescence; 100% = IFN-gamma alone, no compound; hit rate 2.6% among 200,000; AID 932, 2007;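 active = activation above the screen-wide mean activation plus 3 SD, cut at about 130% in these data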
STAT1 inh: STAT1 signaling inhibitors, primary screen, cell-based, HTS, luciferase reporter; NIH 3T3 STAT1-luciferase reporter, IFN-gamma, luminescence; inhibition, % at 5.5 µM; hit rate 0.35% among 200,000; AID 920, 2007;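 active = inhibition above a set limit, the mean inhibition across all tested compounds plus 3 SD, cut at about 34% in these data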
APP 5'UTR act: activators of APP 5'UTR luciferase reporter, primary screen, SH-SY5Y cells. SH-SY5Y APP 5'UTR luciferase reporter, luminescence; zero percent = DMSO vehicle wells. hit rate 1% among 190,000. activation, % at 2 µM. AID 1276, 2008;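 active = activation above a set limit, based on mean plus 3 SD of controls, cut at about 140% in these data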
STAT3 blocker: IL-6 driven STAT3 reporter inhibitors, primary screen, U3A cells, luciferase, luminescence, MLSCN library | IL-6 STAT3-luciferase reporter; host cell line lacks STAT1 | inhibition, % at 5.5 µM | hit rate 0.89% among 190,000 | AID 862, 2007;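 active = inhibition above the mean inhibition across all screened compounds plus 3 SD, cut at about 44% in these data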
NF-kB neuron act: activators of NF-kB expression in neurons, primary screen, cell-based, HTS; AID 1239, 2008; hit rate 1.6% among 190,000; human neuronal cells, NF-kB reporter expression; hits give high values; fold change at 12.5 µM; in the data active = fold change above about 3.3
STAT3 activator: IL-6 driven STAT3 reporter potentiators, primary screen, U3A cells, luciferase, luminescence, MLSCN library | IL-6 STAT3-luciferase reporter; 100% = signal with IL-6 EC80 alone | activation (% of control), % at 5.6 µM | hit rate 0.91% among 190,000 | AID 871, 2007;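 active = activation above the screen-wide mean of compound activation plus 3 SD, cut at about 130% in these data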
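Material: STAT3-luciferase reporter U3A cells; Probe or stimulus: IL-6 (33 ng/mL); Incubation: compound pre-incubation 1 h before IL-6, then 6 h stimulation at 37 °C; Technique: luminescence from STAT3-driven luciferase reporter; Evaluation: % activation versus median of IL-6-stimulated wells; Controls: IL-6-only high control.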
Numbers stand for hits.

`CCCCN(C(=N)N1CCCCC1)c1nc(C)c([N+](=O)[O-])c(=O)[nH]1` gave STAT1 act inactive, STAT1 inh inactive, APP 5'UTR act inactive, STAT3 blocker inactive, NF-kB neuron act inactive and STAT3 activator inactive.
Screening Nc1nc(CSc2ncn(-c3ccccc3)n2)cs1 returned STAT1 act 132, STAT1 inh inactive, APP 5'UTR act inactive, STAT3 blocker inactive, NF-kB neuron act inactive and STAT3 activator inactive.
Screening Cc1ccccc1NC(=O)C1CCN(c2cc(-c3ccccc3)nc3ncnn23)CC1 returned STAT1 act inactive, STAT1 inh inactive, APP 5'UTR act inactive, STAT3 blocker inactive, NF-kB neuron act inactive and STAT3 activator inactive.
Cc1ccc(-c2nc3nc4ccccc4nc3n2Cc2ccco2)cc1 was read as STAT1 act inactive, STAT1 inh inactive, APP 5'UTR act 181, STAT3 blocker inactive, NF-kB neuron act inactive and STAT3 activator inactive.
COc1ccc(-n2nc([N+](=O)[O-])c(=NCc3cccnc3)n2O)cc1 was read as STAT1 act 149, STAT1 inh inactive, APP 5'UTR act inactive, STAT3 blocker inactive, NF-kB neuron act inactive and STAT3 activator inactive.
Screening Cc1ccc(O)c(NC(=O)c2cc([N+](=O)[O-])ccc2Cl)c1 returned STAT1 act inactive, STAT1 inh inactive, APP 5'UTR act inactive, STAT3 blocker inactive, NF-kB neuron act inactive and STAT3 activator inactive.
For COc1ccc(-c2cc3c(nn2)-c2ccccc2C3=O)cc1 the results were STAT1 act inactive, STAT1 inh 62, APP 5'UTR act inactive, STAT3 blocker 92, NF-kB neuron act inactive and STAT3 activator inactive.
Screening O=C(NCCc1ccccc1)c1ccccc1F returned STAT1 act inactive, STAT1 inh inactive, APP 5'UTR act inactive, STAT3 blocker inactive, NF-kB neuron act 3.3 and STAT3 activator inactive.
`O=c1c2ccccc2cnn1-c1ccc(Cl)nn1` gave STAT1 act inactive, STAT1 inh inactive, APP 5'UTR act inactive, STAT3 blocker inactive, NF-kB neuron act inactive and STAT3 activator inactive.
`Cc1cc(N)nc(C)c1C#N` gave STAT1 act inactive, STAT1 inh inactive, APP 5'UTR act inactive, STAT3 blocker inactive, NF-kB neuron act inactive and STAT3 activator inactive.
Screening Cc1ccc(-c2csc(NC(=O)COC(=O)c3cccc(S(=O)(=O)N4CCOCC4)c3)n2)cc1 returned STAT1 act 131, STAT1 inh inactive, APP 5'UTR act inactive, STAT3 blocker inactive, NF-kB neuron act 3.6 and STAT3 activator inactive.
Cc1ccc(C)c(NC(=S)Nc2cccnc2)c1 was read as STAT1 act inactive, STAT1 inh inactive, APP 5'UTR act inactive, STAT3 blocker inactive, NF-kB neuron act inactive and STAT3 activator inactive.
For O=C(CNC(=O)c1cccs1)c1ccc([N+](=O)[O-])cc1 the results were STAT1 act 136, STAT1 inh inactive, APP 5'UTR act inactive, STAT3 blocker inactive, NF-kB neuron act inactive and STAT3 activator inactive.
For CC[C@H](C)/C=C(C)/C=C/C1=CC2=CC(=O)[C@]3(C)OC(=O)[C@@H](C(C)=O)[C@@H]3C2=CO1 the results were STAT1 act inactive, STAT1 inh inactive, APP 5'UTR act inactive and NF-kB neuron act 3.8.
CCc1nc(N[C@@H](Cc2c[nH]c3ccccc23)C(=O)O)c2oc3ccccc3c2n1 was read as STAT1 act inactive, STAT1 inh inactive, APP 5'UTR act inactive, STAT3 blocker inactive, NF-kB neuron act inactive and STAT3 activator inactive.
CC12CCC(C(=O)Nc3nc4ccc(Br)cc4s3)(OC1=O)C2(C)C (stereo not drawn) was read as STAT1 act 138, STAT1 inh inactive, APP 5'UTR act inactive, STAT3 blocker inactive, NF-kB neuron act inactive and STAT3 activator inactive.
Screening Clc1ccc(/C=N/Nc2nn[nH]n2)cc1 returned STAT1 act inactive, STAT1 inh inactive, APP 5'UTR act inactive, STAT3 blocker inactive, NF-kB neuron act inactive and STAT3 activator inactive.
Screening O=C(Nc1ccccc1-c1nc2ccccc2[nH]1)c1sc2ccccc2c1Cl returned STAT1 act inactive, STAT1 inh inactive, APP 5'UTR act inactive, STAT3 blocker inactive, NF-kB neuron act inactive and STAT3 activator inactive.
Screening O=C(CNC(=O)c1ccc([N+](=O)[O-])cc1)c1ccccc1 returned STAT1 act 134, STAT1 inh inactive, APP 5'UTR act inactive, STAT3 blocker inactive, NF-kB neuron act inactive and STAT3 activator inactive.
For O=C(c1cccc([N+](=O)[O-])c1)N1CCOCC1 the results were STAT1 act inactive, STAT1 inh inactive, APP 5'UTR act inactive, STAT3 blocker inactive, NF-kB neuron act inactive and STAT3 activator inactive.
Cc1ccc(OC(=O)COc2ccccc2C)c(-n2nc3ccccc3n2)c1 was read as STAT1 act inactive, STAT1 inh inactive, APP 5'UTR act inactive, STAT3 blocker inactive, NF-kB neuron act 3.8 and STAT3 activator inactive.
Screening CCN(CC)C(=O)C1=C(C)Nc2ncnn2C1c1cccnc1 (stereo not drawn) returned STAT1 act inactive, STAT1 inh inactive, APP 5'UTR act inactive, STAT3 blocker inactive, NF-kB neuron act inactive and STAT3 activator inactive.
For O=C(O)c1cccc(NC(=O)c2ccc(Cl)c(S(=O)(=O)N3CCCCCC3)c2)c1 the results were STAT1 act inactive, STAT1 inh 39, APP 5'UTR act inactive, STAT3 blocker 53, NF-kB neuron act inactive and STAT3 activator inactive.
`CCNc1nc(SC(C(C)=O)C(C)=O)nc(N(C)C)n1` gave STAT1 act inactive, STAT1 inh inactive, APP 5'UTR act inactive, STAT3 blocker inactive, NF-kB neuron act inactive and STAT3 activator inactive.
CCOc1ccc(N(CC)S(=O)(=O)c2ccc3c(c2)n(C)c(=O)c(=O)n3C)cc1 was read as STAT1 act inactive, STAT1 inh inactive, APP 5'UTR act inactive, STAT3 blocker inactive, NF-kB neuron act inactive and STAT3 activator inactive.
For OC(c1ccccc1)c1nccc2ccccc12 (stereo not drawn) the results were STAT1 act inactive, STAT1 inh inactive, APP 5'UTR act inactive, STAT3 blocker inactive, NF-kB neuron act inactive and STAT3 activator inactive.
Screening O=C(CCCOc1ccccc1)Nc1nc2ccccc2[nH]1 returned STAT1 act 129.9, STAT1 inh inactive, APP 5'UTR act inactive, STAT3 blocker inactive, NF-kB neuron act inactive and STAT3 activator inactive.
`Cc1cccc(-c2noc(-c3ccc(Cl)cc3[N+](=O)[O-])n2)c1` gave STAT1 act inactive, STAT1 inh inactive, APP 5'UTR act 177.6, STAT3 blocker inactive, NF-kB neuron act 5.34 and STAT3 activator inactive.
For CC(=O)c1sc(Nc2nc3ccc(F)cc3s2)nc1C the results were STAT1 act 135, STAT1 inh inactive, APP 5'UTR act inactive, STAT3 blocker inactive, NF-kB neuron act inactive and STAT3 activator inactive.
Cc1ccc(SCCc2ccc(C)nc2)cc1 was read as STAT1 act inactive, STAT1 inh inactive, APP 5'UTR act inactive, STAT3 blocker inactive, NF-kB neuron act inactive and STAT3 activator inactive.
